Measured values taken from ChEMBL document CHEMBL1142768, “2-(2-Furanyl)-7-phenyl[1,2,4]triazolo[1,5-c]pyrimidin-5-amine analogs as adenosine A2A antagonists: the successful reduction of hERG activity. Part 2” (Bioorg Med Chem Lett, 2005).

What was measured:
[1] = Inhibitory constant against Adenosine A2A receptor using [3H]SCH-58261 as radio ligand; set-up: species or system Homo sapiens
Summary of the method: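 Radioligand binding at the adenosine A2A receptor, run in duplicate; Ki reported as the mean of the duplicates.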

hERG (KCNH2) = hERG (KCNH2) (Homo sapiens, UniProt Q12809); assay: Percent inhibition of hERG by rubidium efflux FLIPR assay at concentration of 5 ug/mL; type: toxicity
Rattus norvegicus [2] = assay: Percent reduction of cataleptic effect in rat upon dosing at 3 mg/kg; 23/47; type: functional; set-up: scale not given: the % may be the effect or the level left
Rattus norvegicus [3] = assay: Percent reduction of cataleptic effect in rat upon dosing at 3 mg/kg; 55/40; type: functional; set-up: scale not given: the % may be the effect or the level left
Rattus norvegicus [4] = assay: Percent reduction of cataleptic effect in rat upon dosing at 3 mg/kg; 34/43; type: functional; set-up: scale not given: the % may be the effect or the level left
Rattus norvegicus [5] = assay: Percent reduction of cataleptic effect in rat upon dosing at 3 mg/kg; 23/32; type: functional; set-up: scale not given: the % may be the effect or the level left
Rattus norvegicus [6] = assay: Percent reduction of cataleptic effect in rat upon dosing at 3 mg/kg; 45/20; type: functional; set-up: scale not given: the % may be the effect or the level left
Rattus norvegicus [7] = assay: Percent reduction of cataleptic effect in rat upon dosing at 3 mg/kg; 28/0; type: functional; set-up: scale not given: the % may be the effect or the level left
Rattus norvegicus [8] = assay: Percent reduction of cataleptic effect in rat upon dosing at 3 mg/kg; 36/59; type: functional; set-up: scale not given: the % may be the effect or the level left
Rattus norvegicus [9] = assay: Percent reduction of cataleptic effect in rat upon dosing at 3 mg/kg; 19/46; type: functional; set-up: scale not given: the % may be the effect or the level left
Rattus norvegicus [10] = assay: Percent reduction of cataleptic effect in rat upon dosing at 3 mg/kg; 10/12; type: functional; set-up: scale not given: the % may be the effect or the level left
Rattus norvegicus [11] = assay: Percent reduction of cataleptic effect in rat upon dosing at 3 mg/kg; 0/23; type: functional; set-up: scale not given: the % may be the effect or the level left
Rattus norvegicus [12] = assay: Percent reduction of cataleptic effect in rat upon dosing at 3 mg/kg; 13/13; type: functional; set-up: scale not given: the % may be the effect or the level left

hERG (KCNH2), sequence (Q12809 whole entry): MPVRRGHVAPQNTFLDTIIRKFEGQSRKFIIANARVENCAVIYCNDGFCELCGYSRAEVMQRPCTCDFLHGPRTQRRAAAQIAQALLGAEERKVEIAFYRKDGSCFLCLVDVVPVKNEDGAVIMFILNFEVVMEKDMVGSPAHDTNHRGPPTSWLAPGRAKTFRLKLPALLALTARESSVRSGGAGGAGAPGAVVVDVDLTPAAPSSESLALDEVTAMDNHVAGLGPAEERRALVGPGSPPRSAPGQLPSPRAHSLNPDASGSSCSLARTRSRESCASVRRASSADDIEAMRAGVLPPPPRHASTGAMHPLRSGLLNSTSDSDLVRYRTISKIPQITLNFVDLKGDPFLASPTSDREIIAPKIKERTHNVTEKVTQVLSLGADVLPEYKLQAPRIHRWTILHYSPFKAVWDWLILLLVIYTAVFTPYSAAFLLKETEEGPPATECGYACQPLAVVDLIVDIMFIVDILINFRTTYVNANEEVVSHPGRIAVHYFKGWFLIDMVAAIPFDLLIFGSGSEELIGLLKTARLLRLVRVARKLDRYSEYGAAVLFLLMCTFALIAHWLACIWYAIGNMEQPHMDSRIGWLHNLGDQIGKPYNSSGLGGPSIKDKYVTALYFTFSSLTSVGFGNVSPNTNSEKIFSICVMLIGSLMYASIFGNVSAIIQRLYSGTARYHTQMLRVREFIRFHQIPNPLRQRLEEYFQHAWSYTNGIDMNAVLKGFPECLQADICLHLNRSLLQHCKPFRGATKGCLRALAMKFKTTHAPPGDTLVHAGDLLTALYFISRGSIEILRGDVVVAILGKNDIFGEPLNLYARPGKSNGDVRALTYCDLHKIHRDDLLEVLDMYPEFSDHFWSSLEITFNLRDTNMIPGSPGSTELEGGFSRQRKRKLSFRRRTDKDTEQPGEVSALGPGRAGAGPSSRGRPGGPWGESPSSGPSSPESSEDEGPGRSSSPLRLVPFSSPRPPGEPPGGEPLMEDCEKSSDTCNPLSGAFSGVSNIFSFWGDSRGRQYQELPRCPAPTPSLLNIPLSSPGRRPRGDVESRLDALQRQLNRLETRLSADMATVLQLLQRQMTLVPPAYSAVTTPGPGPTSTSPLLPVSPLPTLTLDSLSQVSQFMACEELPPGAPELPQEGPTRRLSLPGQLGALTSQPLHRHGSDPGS

Compound: Nc1nc(-c2cccc(N3CCN(C(=O)CN4CCOCC4)CC3)c2)cc2nc(-c3ccco3)nn12
- Ki [1]: 0.5 nM
- inhibition at 5 ug/mL (hERG (KCNH2)): 5%
- Activity (Rattus norvegicus [2]): 47%

Compound: COCCOc1cccc(N2CCN(Cc3cccc(-c4cc5nc(-c6ccco6)nn5c(N)n4)c3)CC2)c1
- inhibition at 5 ug/mL (hERG (KCNH2)): 68%

Compound: COCCOc1ccc(N2CCN(c3cccc(-c4cc5nc(-c6ccco6)nn5c(N)n4)c3)CC2)cc1
- Ki [1]: 1 nM
- inhibition at 5 ug/mL (hERG (KCNH2)): -4% (not active)
- Activity (Rattus norvegicus [3]): 55%

Compound: CCCCOC(=O)N1CCN(c2cccc(-c3cc4nc(-c5ccco5)nn4c(N)n3)c2)CC1
- Activity (Rattus norvegicus [4]): 43%
- Ki [1]: 0.5 nM
- inhibition at 5 ug/mL (hERG (KCNH2)): -3% (not active)

Compound: Nc1nc(-c2cccc(N3CCN(CCN4CCOCC4)CC3)c2)cc2nc(-c3ccco3)nn12
- Ki [1]: 1.3 nM
- inhibition at 5 ug/mL (hERG (KCNH2)): 13%
- Activity (Rattus norvegicus [5]): 32%

Compound: Nc1nc(-c2cccc(N3CCC4(CC3)OCCO4)c2)cc2nc(-c3ccco3)nn12
- Activity (Rattus norvegicus [6]): 45%
- Ki [1]: 0.4 nM
- inhibition at 5 ug/mL (hERG (KCNH2)): 8%

Compound: CC1CN(CC(=O)N2CCN(c3cccc(-c4cc5nc(-c6ccco6)nn5c(N)n4)c3)CC2)CCO1 (stereo not drawn)
- Ki [1]: 0.8 nM
- inhibition at 5 ug/mL (hERG (KCNH2)): -3% (not active)
- Activity (Rattus norvegicus [7]): 28%

Compound: Nc1nc(-c2cccc(N3CCNCC3)c2)cc2nc(-c3ccco3)nn12
- Ki [1]: 5.7 nM

Compound: Nc1nc(-c2cccc(N3CCC(=O)CC3)c2)cc2nc(-c3ccco3)nn12
- Ki [1]: 1.3 nM

Compound: Nc1nc(-c2cccc(CO)c2)cc2nc(-c3ccco3)nn12
- inhibition at 5 ug/mL (hERG (KCNH2)): 15%

Compound: Nc1nc(-c2cccc(N3CCC(N4CCOCC4)CC3)c2)cc2nc(-c3ccco3)nn12
- Ki [1]: 0.8 nM
- inhibition at 5 ug/mL (hERG (KCNH2)): 1%
- Activity (Rattus norvegicus [8]): 59%

Compound: COCCOc1cccc(N2CCN(c3cccc(-c4cc5nc(-c6ccco6)nn5c(N)n4)c3)CC2)c1
- Activity (Rattus norvegicus [9]): 46%
- Ki [1]: 2.3 nM
- inhibition at 5 ug/mL (hERG (KCNH2)): 3%

Compound: CC(C)(C)CNC1CCN(c2cccc(-c3cc4nc(-c5ccco5)nn4c(N)n3)c2)CC1
- Ki [1]: 18 nM
- inhibition at 5 ug/mL (hERG (KCNH2)): 9%
- Activity (Rattus norvegicus [10]): 12%

Compound: CC(C)OC(=O)N1CCN(c2cccc(-c3cc4nc(-c5ccco5)nn4c(N)n3)c2)CC1
- Activity (Rattus norvegicus [11]): 23%
- Ki [1]: 1 nM
- inhibition at 5 ug/mL (hERG (KCNH2)): 8%

Compound: COCCOc1ccc(N2CCN(Cc3cccc(-c4cc5nc(-c6ccco6)nn5c(N)n4)c3)CC2)cc1
- inhibition at 5 ug/mL (hERG (KCNH2)): 81%

Compound: CC(C)S(=O)(=O)N1CCN(c2cccc(-c3cc4nc(-c5ccco5)nn4c(N)n3)c2)CC1
- Ki [1]: 0.5 nM
- inhibition at 5 ug/mL (hERG (KCNH2)): 10%
- Activity (Rattus norvegicus [12]): 13%
